Assay results from ChEMBL document CHEMBL3593164, “Rational Design and Synthesis of Thioridazine Analogues as Enhancers of the Antituberculosis Therapy” (J Med Chem, 2015).

Assays:
[1] = test system: Mycobacterium tuberculosis; test: Inhibition of multidrug resistance efflux pump in Mycobacterium tuberculosis H37Rv assessed as ethidium bromide MIC at 2 ug/ml after 7 days by two-dimensional broth microdilution checkerboard assay; conditions: 168 h
[2] = test system: Mycobacterium tuberculosis; test: Inhibition of multidrug resistance efflux pump in Mycobacterium tuberculosis H37Rv assessed as rifampin MIC at 2 ug/ml after 7 days by two-dimensional broth microdilution checkerboard assay; conditions: 168 h
[3] = test system: Mycobacterium tuberculosis; test: Inhibition of multidrug resistance efflux pump in Mycobacterium tuberculosis H37Rv assessed as isoniazid MIC at 2 ug/ml after 7 days by two-dimensional broth microdilution checkerboard assay; conditions: 168 h
[4] = test system: Mycobacterium tuberculosis; test: Inhibition of multidrug resistance efflux pump in Mycobacterium tuberculosis H37Rv assessed as isoniazid MIC at 1 ug/ml after 7 days by two-dimensional broth microdilution checkerboard assay; conditions: 168 h
In short: (§1)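 M. tuberculosis H37Rv two-dimensional broth microdilution checkerboard. MICs of INH, RIF, AMK, OFX or EtBr were determined without and with graded sub-inhibitory compound concentrations, starting at ½ MIC. Where MIC was undeterminable, the highest concentration still permitting growth was taken as ½ MIC. FIC = MIC of antibacterial in combination / MIC alone. FIC ≤0.25 was scored as synergism and ≥2 as antagonism.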

[5] = test system: Mycobacterium tuberculosis; test: Inhibition of multidrug resistance efflux pump in Mycobacterium tuberculosis H37Rv assessed as amikacin MIC at 1 ug/ml after 7 days by two-dimensional broth microdilution checkerboard assay; conditions: 168 h; in short: as §1
[6] = test system: Mycobacterium tuberculosis; test: Inhibition of multidrug resistance efflux pump in Mycobacterium tuberculosis H37Rv assessed as reduction in amikacin MIC at 32 ug/ml after 7 days by two-dimensional broth microdilution checkerboard assay; in short: as §1
[7] = test system: Mycobacterium tuberculosis; test: Inhibition of multidrug resistance efflux pump in Mycobacterium tuberculosis H37Rv assessed as ethidium bromide MIC at 1 ug/ml after 7 days by two-dimensional broth microdilution checkerboard assay; conditions: 168 h; in short: as §1
[8] = test system: Mycobacterium tuberculosis; test: Inhibition of multidrug resistance efflux pump in Mycobacterium tuberculosis H37Rv assessed as rifampin MIC at 1 ug/ml after 7 days by two-dimensional broth microdilution checkerboard assay; conditions: 168 h; in short: as §1
[9] = test system: Mycobacterium tuberculosis; test: Inhibition of multidrug resistance efflux pump in Mycobacterium tuberculosis H37Rv assessed as ofloxacin MIC at 2 ug/ml after 7 days by two-dimensional broth microdilution checkerboard assay; conditions: 168 h
[10] = test system: Mycobacterium tuberculosis; test: Inhibition of multidrug resistance efflux pump in Mycobacterium tuberculosis H37Rv assessed as ofloxacin MIC at 1 ug/ml after 7 days by two-dimensional broth microdilution checkerboard assay; conditions: 168 h; in short: as §1
[11] = test system: Mycobacterium tuberculosis; test: Inhibition of multidrug resistance efflux pump in Mycobacterium tuberculosis H37Rv assessed as reduction in isoniazid MIC at 128 ug/ml after 7 days by two-dimensional broth microdilution checkerboard assay
[12] = test system: Mycobacterium tuberculosis; test: Inhibition of multidrug resistance efflux pump in Mycobacterium tuberculosis H37Rv assessed as reduction in amikacin MIC at 128 ug/ml after 7 days by two-dimensional broth microdilution checkerboard assay
[13] = test system: Mycobacterium tuberculosis; test: Inhibition of multidrug resistance efflux pump in Mycobacterium tuberculosis H37Rv assessed as ofloxacin MIC at 7.5 ug/ml after 7 days by two-dimensional broth microdilution checkerboard assay; conditions: 168 h; in short: as §1
[14] = test system: Mycobacterium tuberculosis; test: Inhibition of multidrug resistance efflux pump in Mycobacterium tuberculosis H37Rv assessed as ethidium bromide MIC at 0.23 ug/ml after 7 days by two-dimensional broth microdilution checkerboard assay; conditions: 168 h
In short: (§2)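 M. tuberculosis H37Rv ATCC27294. MICs of INH, RIF, AMK, OFX and EtBr were determined alone and with sub-inhibitory concentrations of test compound by two-dimensional broth microdilution checkerboard. Where a compound's MIC was not determinable, the highest concentration still allowing growth was taken as ½ MIC. FIC = MIC in combination / MIC alone. FIC ≤0.25 was scored as synergism and ≥2 as antagonism.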

[15] = test system: Mycobacterium tuberculosis; test: Inhibition of multidrug resistance efflux pump in Mycobacterium tuberculosis H37Rv assessed as isoniazid MIC at 3.75 ug/ml after 7 days by two-dimensional broth microdilution checkerboard assay; conditions: 168 h; in short: as §1
[16] = test system: Mycobacterium tuberculosis; test: Inhibition of multidrug resistance efflux pump in Mycobacterium tuberculosis H37Rv assessed as ofloxacin MIC at 3.75 ug/ml after 7 days by two-dimensional broth microdilution checkerboard assay; conditions: 168 h; in short: as §2
[17] = test system: Mycobacterium tuberculosis; test: Inhibition of multidrug resistance efflux pump in Mycobacterium tuberculosis H37Rv assessed as ofloxacin MIC at 0.47 ug/ml after 7 days by two-dimensional broth microdilution checkerboard assay; conditions: 168 h; in short: as §2
[18] = test system: Mycobacterium tuberculosis; test: Inhibition of multidrug resistance efflux pump in Mycobacterium tuberculosis H37Rv assessed as isoniazid MIC at 7.5 ug/ml after 7 days by two-dimensional broth microdilution checkerboard assay; conditions: 168 h; in short: as §1
[19] = test system: Mycobacterium tuberculosis; test: Inhibition of multidrug resistance efflux pump in Mycobacterium tuberculosis H37Rv assessed as reduction in ethidium bromide MIC at 3.75 ug/ml after 7 days by two-dimensional broth microdilution checkerboard assay; in short: as §1
[20] = test system: Mycobacterium tuberculosis; test: Inhibition of multidrug resistance efflux pump in Mycobacterium tuberculosis H37Rv assessed as amikacin MIC at 0.94 ug/ml after 7 days by two-dimensional broth microdilution checkerboard assay; conditions: 168 h; in short: as §2
[21] = test system: Mycobacterium tuberculosis; test: Inhibition of multidrug resistance efflux pump in Mycobacterium tuberculosis H37Rv assessed as ethidium bromide MIC at 0.94 ug/ml after 7 days by two-dimensional broth microdilution checkerboard assay; conditions: 168 h; in short: as §2
[22] = test system: Mycobacterium tuberculosis; test: Inhibition of multidrug resistance efflux pump in Mycobacterium tuberculosis H37Rv assessed as amikacin MIC at 0.47 ug/ml after 7 days by two-dimensional broth microdilution checkerboard assay; conditions: 168 h; in short: as §2
[23] = test system: Mycobacterium tuberculosis; test: Inhibition of multidrug resistance efflux pump in Mycobacterium tuberculosis H37Rv assessed as ofloxacin MIC at 0.23 ug/ml after 7 days by two-dimensional broth microdilution checkerboard assay; conditions: 168 h; in short: as §2
[24] = test system: Mycobacterium tuberculosis; test: Inhibition of multidrug resistance efflux pump in Mycobacterium tuberculosis H37Rv assessed as rifampin MIC at 0.23 ug/ml after 7 days by two-dimensional broth microdilution checkerboard assay; conditions: 168 h; in short: as §2
[25] = test system: Mycobacterium tuberculosis; test: Inhibition of multidrug resistance efflux pump in Mycobacterium tuberculosis H37Rv assessed as ethidium bromide MIC at 7.5 ug/ml after 7 days by two-dimensional broth microdilution checkerboard assay; conditions: 168 h; in short: as §1
[26] = test system: Mycobacterium tuberculosis; test: Inhibition of multidrug resistance efflux pump in Mycobacterium tuberculosis H37Rv assessed as ethidium bromide MIC at 3.75 ug/ml after 7 days by two-dimensional broth microdilution checkerboard assay; conditions: 168 h; in short: as §2
[27] = test system: Mycobacterium tuberculosis; test: Inhibition of multidrug resistance efflux pump in Mycobacterium tuberculosis H37Rv assessed as ofloxacin MIC at 0.94 ug/ml after 7 days by two-dimensional broth microdilution checkerboard assay; conditions: 168 h; in short: as §2
[28] = test system: Mycobacterium tuberculosis; test: Inhibition of multidrug resistance efflux pump in Mycobacterium tuberculosis H37Rv assessed as isoniazid MIC at 1.88 ug/ml after 7 days by two-dimensional broth microdilution checkerboard assay; conditions: 168 h; in short: as §2
[29] = test system: Mycobacterium tuberculosis; test: Inhibition of multidrug resistance efflux pump in Mycobacterium tuberculosis H37Rv assessed as amikacin MIC at 3.75 ug/ml after 7 days by two-dimensional broth microdilution checkerboard assay; conditions: 168 h; in short: as §2
[30] = test system: Mycobacterium tuberculosis; test: Inhibition of multidrug resistance efflux pump in Mycobacterium tuberculosis H37Rv assessed as rifampin MIC at 0.94 ug/ml after 7 days by two-dimensional broth microdilution checkerboard assay; conditions: 168 h; in short: as §2
[31] = test system: Mycobacterium tuberculosis; test: Inhibition of multidrug resistance efflux pump in Mycobacterium tuberculosis H37Rv assessed as isoniazid MIC at 0.47 ug/ml after 7 days by two-dimensional broth microdilution checkerboard assay; conditions: 168 h; in short: as §2

Structure (SMILES): CN1CCCCC1CCn1c2ccccc2c2ccccc21 (racemic)
- MIC [1]: 12.5 µg/mL
- MIC [2]: 1 µg/mL
- MIC [3]: 0.1 µg/mL
- MIC [4]: 0.1 µg/mL
- MIC [5]: 1 µg/mL
- fold change (FC) [6]: 4
- MIC [7]: 12.5 µg/mL
- MIC [8]: 1 µg/mL
- MIC [9]: 1 µg/mL
- MIC [10]: 1 µg/mL

Structure (SMILES): CN1CCCCC1CCn1ccc2ccc(Br)cc21 (racemic)
- fold change (FC) [11]: >164
- fold change (FC) [12]: >128

Structure (SMILES): CSc1ccc2c(c1)N(CCC1CCCCN1C)c1ccccc1S2 (stereo unspecified) [THIORIDAZINE]
- MIC [13]: < 0.0156 µg/mL
- MIC [14]: 6.25 µg/mL
- MIC [15]: 0.05 µg/mL
- MIC [16]: 1 µg/mL
- MIC [17]: 1 µg/mL
- MIC [18]: < 0.78 ng/mL
- fold change (FC) [19]: 4
- MIC [20]: 1 µg/mL
- MIC [21]: 6.25 µg/mL
- MIC [22]: 1 µg/mL
- MIC [23]: 1 µg/mL
- MIC [24]: 1 µg/mL
- MIC [25]: < 0.195 µg/mL
- MIC [26]: 3.12 µg/mL
- MIC [27]: 1 µg/mL
- MIC [28]: 0.1 µg/mL
- MIC [29]: 1 µg/mL
- MIC [30]: 1 µg/mL
- MIC [31]: 0.1 µg/mL
